Assay outcomes: PubChem BioAssay, Broad Institute
A1 apoptosis 2: blocks A1, raising caspase activity; MEF A1-2A-BIM cells, caspase-Glo luminescence, 3 h; percent of clofoctol response, DMSO zero; caspase activation, % (no concentration beside the values); 24,000 tested, under 10 active; in the data active means caspase activation above about 5.9%
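Material: A1-2A-BIM-expressing MEF cells. Buffer or medium: RPMI-1640 plus 10% FBS. Incubation: cells settled overnight, compound exposure 3 h at 37 °C, 5% CO2. Signal: Caspase-Glo 3/7 luminescence, 1 h at room temperature.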
T cruzi HTS: inhibitors of intracellular Trypanosoma cruzi | intracellular Trypanosoma cruzi in host cells, plate reader | activity score (inhibition), % at 5.01 µM | 22,000 tested, 4.9% active; in the data active means activity score above about 55%;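 further: parasites and compound incubated about four days before reading; 0% = median of neutral control wells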
INS-1E ATP HTS: preserves ATP levels in cytokine-treated INS-1E cells; INS-1E cytokine-induced death, ATP luminescence, 48 h; normalised: neutral wells 0, positive control 100; protection from cytokine-induced ATP loss, % at 10 µM; 20,000 tested, 0.1% active;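 active means mean replicate protection from cytokine-induced ATP loss at least 50% and at least 75% of replicates each reaching 50%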
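Assay system: INS-1E rat cells / Quantity: 8000 cells per well / Medium: RPMI without phenol red, 5% FBS / Probe or stimulus: three-cytokine cocktail (IFN-γ, TNF-α, IL-1β) / Dosing: one compound concentration, pin transfer / Timing: 48 h co-treatment, 10 min post-lysis read / Technique: CellTiter-Glo luminescence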
The depositor's hits bear a star. Many of the other results were omitted from the sample, so hits are more common in it than they were.

How did NC(=O)COc1ccc(/C=N/NC(=O)CCCCC(=O)NO)cc1 do in these assays?
A1 apoptosis 2: 0.9; T cruzi HTS: -4.3; INS-1E ATP HTS: 3.7

What do the screens show for `CCn1c2ccccc2c2cc(/C=N/NC(=O)CCCCCC(=O)Nc3ccccc3O)ccc21`?
A1 apoptosis 2: 0.1

What do the screens show for `O=C(N/N=C/c1ccccc1OCCO)c1ccccn1`?
A1 apoptosis 2: 0.3; T cruzi HTS: -20.9; INS-1E ATP HTS: -2.3

How did O=C(CCCCCC(=O)Nc1ccccc1O)N/N=C/c1ccc(Br)s1 do in these assays?
A1 apoptosis 2: 0.2; T cruzi HTS: 20.1; INS-1E ATP HTS: -5.7

How did C[C@H](CO)N1C[C@H](C)[C@H](CN(C)C(=O)NC2CCCCC2)Oc2c(NC(=O)Nc3cccc4ccccc34)cccc2C1=O do in these assays?
A1 apoptosis 2: 0.7; T cruzi HTS: 63.1*; INS-1E ATP HTS: -35.4

How did O=C(CCCCCC(=O)N/N=C/c1cccnc1Br)NO do in these assays?
A1 apoptosis 2: -0.4

What do the screens show for `NC(=O)COc1ccccc1/C=N/NC(=O)CCCCCC(=O)NO`?
A1 apoptosis 2: 0.7

How did C[C@H]1CN([C@@H](C)CO)C(=O)Cc2cc(NC(=O)Nc3ccc(F)cc3)ccc2O[C@H]1CN(C)CC1CCCCC1 do in these assays?
T cruzi HTS: -5.2; INS-1E ATP HTS: -3.0

Results for C[C@H](CO)N1C[C@H](C)[C@H](CN(C)S(=O)(=O)c2ccccc2)Oc2ncc(-c3ccccc3)cc2C1=O ?
A1 apoptosis 2: 1.7; T cruzi HTS: 16.0

What do the screens show for `C[C@H](CO)N1C[C@H](C)[C@H](CN(C)C(=O)NC2CCCCC2)Oc2ncc(C#Cc3ccc(C(F)(F)F)cc3)cc2C1=O`?
T cruzi HTS: 88.3*; INS-1E ATP HTS: -26.8

What do the screens show for `C[C@@H]1CN([C@H](C)CO)C(=O)Cc2cc(NC(=O)Nc3ccc(F)cc3)ccc2O[C@@H]1CN(C)Cc1ccc(Cl)c(Cl)c1`?
A1 apoptosis 2: 0.2; T cruzi HTS: 68.1*; INS-1E ATP HTS: -13.5

Results for C[C@H](CO)N1C[C@H](C)[C@@H](CN(C)CC2CCCCC2)Oc2c(NS(=O)(=O)c3cn(C)cn3)cccc2C1=O ?
T cruzi HTS: -24.7; INS-1E ATP HTS: 6.2

Results for COc1ccc(NC(=O)Nc2cccc3c2O[C@H](CN(C)S(=O)(=O)c2ccc(OC)cc2)[C@@H](C)CN([C@H](C)CO)C3=O)cc1 ?
A1 apoptosis 2: 0.1; T cruzi HTS: -10.9; INS-1E ATP HTS: 2.4

What do the screens show for `C[C@H]1CN([C@@H](C)CO)C(=O)c2cccc(NC(=O)c3nc4ccccc4s3)c2O[C@H]1CN(C)S(=O)(=O)c1ccc(Cl)cc1`?
A1 apoptosis 2: 0.0; T cruzi HTS: 35.8; INS-1E ATP HTS: 1.7

What do the screens show for `O=C1O[C@H](c2ccccc2)[C@H](c2ccccc2)N2[C@H]1[C@@H](C(=O)N1CCN(c3ncccn3)CC1)[C@]1(C(=O)Nc3ccc(C#CCCO)cc31)[C@H]2c1ccc(O)cc1`?
A1 apoptosis 2: 0.5

What do the screens show for `C[C@H](CO)N1C[C@H](C)[C@H](CN(C)Cc2ccc(-c3ccccc3)cc2)Oc2c(NC(=O)Nc3cccc4ccccc34)cccc2C1=O`?
A1 apoptosis 2: 0.2

How did C[C@H](CO)N1C[C@H](C)[C@H](CN(C)C(=O)Nc2ccc(F)cc2)Oc2c(NC(=O)Nc3cccc4ccccc34)cccc2C1=O do in these assays?
A1 apoptosis 2: 0.8; T cruzi HTS: 70.8*; INS-1E ATP HTS: -102.0

How did C[C@H](CO)N1C[C@H](C)[C@H](CN(C)Cc2ccc(-c3ccccc3)cc2)Oc2c(NC(=O)NC3CCCCC3)cccc2C1=O do in these assays?
A1 apoptosis 2: 0.1; T cruzi HTS: 69.3*; INS-1E ATP HTS: -60.6

Results for C[C@H](CO)N1C[C@H](C)[C@H](CN(C)C(=O)Nc2ccc(C(F)(F)F)cc2)Oc2ccc(NC(=O)NC3CCCCC3)cc2C1=O ?
A1 apoptosis 2: -2.0; T cruzi HTS: 17.7; INS-1E ATP HTS: -17.0

How did C[C@H](CO)N1C[C@H](C)[C@H](CN(C)Cc2ccc(-c3ccccc3)cc2)Oc2ccc(NC(=O)Nc3ccc4c(c3)OCO4)cc2C1=O do in these assays?
A1 apoptosis 2: -1.5; T cruzi HTS: -6.5

How did C[C@@H]1CN([C@H](C)CO)C(=O)Cc2cc(NC(=O)Nc3ccc4c(c3)OCO4)ccc2O[C@@H]1CN(C)Cc1ccc(Oc2ccccc2)cc1 do in these assays?
T cruzi HTS: 72.8*; INS-1E ATP HTS: -37.4
